By IC50 is commonly meant the midpoint of a concentration-inhibition curve. A word on the solubility: it is the concentration that dissolves in the medium under given conditions. Low values mean a poorly soluble substance, high ones a readily soluble substance.

The structures appear in SMILES notation. Converted amounts (≈) assume the structure as drawn. The source made the active and inactive calls. The rule behind the calls is not given here.

These results are taken from ChEMBL document CHEMBL5360668, “Discovery of Potent Allosteric DRP1 Inhibitors by Disrupting Protein-Protein Interaction with MiD49” (ACS Med Chem Lett, 2023).

A short description of data set [1]: Negative allosteric modulator activity at human N-terminal His-tagged DRP1-human C-terminal GST-tagged MiD49 protein protein interaction expressed in Escherichia coli BL21 (DE3) incubated for 90 mins by AlphaLISA assay. The procedure, abridged:
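AlphaLISA proximity assay. Glutathione donor and nickel chelate acceptor beads added, then 60 min at room temperature protected from light before signal read. Hits run as 11-point dose–response with TruHits counter-screen.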
On the technique in general: In Alpha technology, singlet oxygen from a donor bead excites a nearby acceptor bead.

The nature of data set [2]: Solubility of compound in PBS at pH 7.5. The format is physicochemical.
The test system of data set [3] is A549. The data set can be described thus: Inhibition of CCCP-induced mitochondrial fragmentation in human A549 cells preincubated for 1 hr followed by CCCP stimulation for 3 hrs by Alexa Fluor 488/568 and Hoechst staining based high-content imaging analysis. The format is functional, cell-based. The following applies: time 4.0 hrs. The procedure, abridged: (§1)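 A549 cells exposed to compound 1 h at 37 °C, then co-treated with CCCP (5 μM) a further 3 h at 37 °C. Cells fixed in paraformaldehyde and stained with anti-TOM20 primary and goat anti-mouse secondary. Mitochondrial morphology scored by high-content imaging with a supervised machine-learning classifier trained on control siRNA (normal), OPA1 siRNA (fragmented) and DRP1 siRNA (hypertubular) images.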

Data set [4] has as its system A549. The data set can be described thus: Inhibition of CCCP-induced mitochondrial fragmentation in human A549 cells at 0.37 to 3.3 uM preincubated for 1 hr followed by CCCP stimulation for 3 hrs by Alexa Fluor 488/568 and Hoechst staining based high-content imaging analysis. Type of data set: functional, cell-based. The following applies: dose 0.37-3.3 µM, time 4.0 hrs. The procedure, abridged: as §1

Data set [5] concerns A549. The data set can be described thus: Inhibition of CCCP-induced mitochondrial morphology change in human A549 cells at 10 uM preincubated for 1 hr followed by CCCP stimulation for 3 hrs by Alexa Fluor 488/Hoechst 33342 staining based high-content imaging analysis. The following applies: time 4.0 hrs. Type of data set: functional, cell-based. The procedure, abridged:
as §1

In data set [1], `Cc1ccc(-c2cc(N3CCC3)c3cc(NC(=O)C(C)C)ccc3n2)cc1` displayed an IC50 of 50 nM. In data set [2], this compound registered a solubility of 11 µM (≈ 3.95 µg/mL). `CC(C)C(=O)Nc1ccc2nc(-c3ccccc3)cc(N3CCOCC3)c2c1` returned an IC50 in data set [1] of 22000 nM.

`CCOc1cc(-c2ccccc2)nc2ccc(NC(=O)C(C)C)cc12`: the IC50 in data set [1] came to 3600 nM. The same measure, in the same setting: then `O=C(Nc1ccc2nc(-c3ccccc3)cc(N3CC(O)C3)c2c1)C1COC1`, with 290 nM; and `CC(C)C(=O)Nc1ccc2nc(-c3ccccc3)cc(N3CC(F)C3)c2c1`, with 290 nM; and `COc1ccc(-c2cc(N3CCC3)c3cc(NC(=O)C4COC4)ccc3n2)cc1`, with 140 nM. `CC(C)C(=O)Nc1ccc2nc(-c3ccccc3)cc(N3CCC3)c2c1` displayed an IC50 in data set [1] of 120 nM. In the case of `CC(C)C(=O)Nc1ccc2nc(-c3ccccc3)cc(-n3ccnc3)c2c1`, it took 22000 nM to reach half-maximal inhibition in data set [1] (IC50). On the same count and under the same terms, in the case of `CC1CN(c2cc(-c3ccccc3)nc3ccc(NC(=O)C(C)C)cc23)C1` it was 580 nM; in that of `CCNc1cc(-c2ccccc2)nc2ccc(NC(=O)C(C)C)cc12`, 4300 nM. In turn, `CC(C)C(=O)Nc1ccc2nc(-c3ccccc3)cc(N3CCCC3=O)c2c1` gave an IC50 in data set [1] above 100000 nM. Compound `O=C(Nc1ccc2nc(-c3ccccc3)cc(N3CCC3)c2c1)C1COC1` came in with an IC50 in data set [1] of 100 nM. Besides, the solubility in data set [2] was 281 µM (≈ 101 µg/mL). Further, the inhibition result with A549 [3] was “Dose-Dependent Effect”. In addition, the inhibition entry in the data set on A549 [4] and in the data set with A549 [5] was “Active” each time. For the compound `CC(C)C(=O)Nc1ccc2nc(-c3ccccc3)cc(-n3cccn3)c2c1`, half-maximal inhibition in data set [1] (IC50) required 12000 nM. Still for that read-out and setting: then `CC(C)C(=O)Nc1ccc2nc(-c3ccccc3)cc(N(C)C)c2c1`, with 11000 nM; and `CC(C)C(=O)Nc1ccc2nc(-c3ccccc3)cc(N3CCCCC3)c2c1`, with 13000 nM; and `CC(C)C(=O)Nc1ccc2nc(-c3ccccc3)cc(N3CCCC3)c2c1`, with 450 nM.
